Measurements from ChEMBL document CHEMBL1125382, “Benzazepinone calcium channel blockers. 2. Structure-activity and drug metabolism studies leading to potent antihypertensive agents. Comparison with benzothiazepinones” (J Med Chem, 1992).

Tests used:
Oryctolagus cuniculus [1] = organism: Oryctolagus cuniculus; experiment: Vasorelaxant effects in circumferential strips of potassium-depolarized rabbit aorta. (IC50 in rabbit aorta strips contracted with KCl(95% confidence interval)); assay type: functional, organism-based
In short: (§1)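 Circumferential strips of rabbit thoracic aorta, contracted by depolarization with 100 mM KCl, then exposed to various concentrations of compound.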

Rattus norvegicus [2] = experiment: In vivo evaluation for the percentage decrease in blood pressure at 135 umol/kg administered through oral route in spontaneously hypertensive rats and observed for 0-6 h.; assay type: functional
In short: (§2)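 Male spontaneously hypertensive rats, 15 weeks old, dosed by oral gavage at 135 μmol/kg. Blood pressure recorded directly via an indwelling abdominal aortic catheter exteriorized in the intrascapular region. Sampled over 20-s intervals every 5 min for 24 h. Value is the maximum percent fall in systolic pressure from predrug control within the stated period, mean of five rats.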

Rattus norvegicus [3] = experiment: In vivo evaluation for the percentage decrease in blood pressure at 135 umol/kg administered through oral route in spontaneously hypertensive rats and observed for 12-18 h.; assay type: functional; in short: as §2
Rattus norvegicus [4] = experiment: In vivo evaluation for the percentage decrease in blood pressure at 135 umol/kg administered through oral route in spontaneously hypertensive rats and observed for 6-12 h.; assay type: functional; in short: as §2
Oryctolagus cuniculus [5] = organism: Oryctolagus cuniculus; experiment: In vitro evaluation for the vasorelaxant effects in circumferential strips of potassium-depolarized rabbit aorta. (IC50 in rabbit aorta strips contracted with KCl; assay type: functional; in short: as §1
[6] = In Vitro evaluation for the affinity for the diltiazem receptor in isolated guinea pig skeletal muscle microsomal preparations by inhibiting [3H]diltiazem binding; assay type: microsomes, Cavia porcellus, Muscle tissue
In short: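 Membranes from male guinea pig (350–450 g) hind-limb muscle, mainly quadriceps and gastrocnemius, in 50 mM Tris-HCl. 125–250 μg protein incubated with [3H]-d-cis-diltiazem and competing drug, 250 μL final, 30 °C for 1 h. Rapid GF/B filtration and scintillation counting. Nonspecific binding defined with 100 μM unlabeled diltiazem. Kd calculated from concentration–response curves for inhibition of specific binding; ±SEM.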

Oryctolagus cuniculus [7] = organism: Oryctolagus cuniculus; experiment: In Vitro evaluation for the vasorelaxant effects in circumferential strips of potassium-depolarized rabbit aorta. (IC50 in rabbit aorta strips contracted with KCl; assay type: functional; in short: as §1
Rattus norvegicus [8] = experiment: In vivo evaluation for the percentage decrease in blood pressure at 270 umol/kg administered through oral route in spontaneously hypertensive rats and observed for 12-18 h; assay type: functional

SMILES	IC50 (Oryctolagus cuniculus [1]; Oryctolagus cuniculus, Aorta) [µM]	Decrease (Rattus norvegicus [2]) [%]	Decrease (Rattus norvegicus [3]) [%]	Decrease (Rattus norvegicus [4]) [%]	IC50 (Oryctolagus cuniculus [5]; Oryctolagus cuniculus, Aorta) [µM]	Kd [6] [µM]	IC50 (Oryctolagus cuniculus [5]) [µM]	IC50 (Oryctolagus cuniculus [7]) [µM]	IC50 (Oryctolagus cuniculus [1]) [µM]	Decrease (Rattus norvegicus [8]) [%]
COc1ccc([C@@H]2Cc3c(cccc3C(F)(F)F)N(C[C@H]3CCCN3C)C(=O)[C@@H]2OC(C)=O)cc1	1.1	20	18	21						
COc1ccc([C@@H]2Cc3c(cccc3C(F)(F)F)N(CCO)C(=O)[C@@H]2OC(C)=O)cc1		1	4	3						
CNCCN1C(=O)[C@H](O)[C@H](c2ccc(OC)cc2)Cc2c1cccc2C(F)(F)F		16	22	20	0.69					
COc1ccc([C@@H]2Sc3cc(Cl)ccc3N(CCN(C)C)C(=O)[C@@H]2OC(C)=O)cc1 [CLENTIAZEM]						0.081	0.24			
COc1ccc([C@@H]2Cc3c(cccc3C(F)(F)F)N(CCN(C)C)C(=O)[C@@H]2OC(C)=O)cc1.Cl (stereo in doubt)	0.15	31	30	27		0.12				
CNCCN1C(=O)[C@H](OC(C)=O)[C@H](c2ccc(OC)cc2)Cc2c1cccc2C(F)(F)F	0.18	32	32	34						
COc1ccc([C@@H]2Cc3cc(C(F)(F)F)ccc3N(CCN(C)C)C(=O)[C@@H]2OC(C)=O)cc1.Cl			18	19						
COc1ccc([C@@H]2Cc3c(cccc3C(F)(F)F)N(CC(=O)O)C(=O)[C@@H]2OC(C)=O)cc1		6	4	3	> 3					
COc1ccc([C@H]2Cc3c(cccc3C(F)(F)F)N(CCN(C)C)C(=O)[C@H]2OC(C)=O)cc1.Cl (stereo in doubt; 4n)	4.9	9	9	9		2				
COc1ccc([C@H]2Cc3c(cccc3C(F)(F)F)N(CCN(C)C)C(=O)[C@@H]2OC(C)=O)cc1.Cl (relative stereo)		5	11	9	> 10	3.8				
CNCCN1C(=O)[C@H](O)[C@H](c2ccc(OC)cc2)Cc2cc(C(F)(F)F)ccc21		14	14	15	1.9					
COc1ccc([C@@H]2Cc3c(cccc3C(F)(F)F)N(CC=O)C(=O)[C@@H]2OC(C)=O)cc1								> 3		
COc1ccc([C@H]2Cc3cc(Cl)ccc3N(CCN(C)C)C(=O)[C@H]2OC(C)=O)cc1 (relative stereo)		1	9	4		8.2				
COc1ccc([C@H]2Cc3cc(C(F)(F)F)ccc3N(CCN(C)C)C(=O)[C@H]2OC(C)=O)cc1.Cl (stereo in doubt)	> 10	7	7	8		6.3				
COc1ccc([C@@H]2Cc3c(cccc3C(F)(F)F)N(C[C@@H]3CCCN3)C(=O)[C@@H]2OC(C)=O)cc1		45	38	39						
COc1ccc([C@@H]2Cc3c(cccc3C(F)(F)F)N(C[C@H]3CCCN3)C(=O)[C@@H]2O)cc1	0.89	17	18	18						
COc1ccc([C@@H]2Cc3c(cccc3C(F)(F)F)N(C[C@@H]3CCCN3)C(=O)[C@@H]2O)cc1		30	27	26				0.095		
COc1ccc([C@@H]2Cc3c(Cl)cccc3N(CCN(C)C)C(=O)[C@@H]2OC(C)=O)cc1	1.6	9	11	8						

SMILES	IC50 (Oryctolagus cuniculus [1]; Oryctolagus cuniculus, Aorta) [µM]	Decrease (Rattus norvegicus [2]) [%]	Decrease (Rattus norvegicus [3]) [%]	Decrease (Rattus norvegicus [4]) [%]	IC50 (Oryctolagus cuniculus [5]; Oryctolagus cuniculus, Aorta) [µM]	Kd [6] [µM]	IC50 (Oryctolagus cuniculus [5]) [µM]	IC50 (Oryctolagus cuniculus [7]) [µM]	IC50 (Oryctolagus cuniculus [1]) [µM]	Decrease (Rattus norvegicus [8]) [%]
COc1ccc([C@@H]2Cc3c(cccc3C(F)(F)F)N(C[C@@H]3CCCN3C)C(=O)[C@@H]2OC(C)=O)cc1		30	29	29	0.52					
COc1ccc([C@@H]2Cc3c(cccc3C(F)(F)F)N(C[C@H]3CCCN3)C(=O)[C@@H]2OC(C)=O)cc1	0.63	21	26	22						
COc1ccc([C@@H]2Cc3cc(C(F)(F)F)ccc3N(CCN(C)C)C(=O)[C@@H]2O)cc1.Cl		8	14	9						
COc1ccc([C@@H]2Cc3cc(C(F)(F)F)ccc3N(CCN(C)C)C(=O)[C@@H]2OC(C)=O)cc1.Cl (stereo in doubt)	1.6	19	19	22		0.18				
COc1ccc([C@@H]2Sc3ccccc3N(CCN(C)C)C(=O)[C@@H]2OC(C)=O)cc1 [DILTIAZEM]								1.8		
COc1ccc([C@@H]2Cc3c(cccc3C(F)(F)F)N(CCN(C)C)C(=O)[C@@H]2OC(C)=O)cc1.Cl		24	24	26	0.24					
COc1ccc([C@@H]2Cc3ccc(Cl)cc3N(CCN(C)C)C(=O)[C@@H]2OC(C)=O)cc1		7	4	2	7.7					
CNCCN1C(=O)[C@H](OC(C)=O)[C@H](c2ccc(OC)cc2)Cc2cc(C(F)(F)F)ccc21		28	31	29	0.88					
COc1ccc([C@@H]2Cc3c(OC)cccc3N(CCN(C)C)C(=O)[C@@H]2OC(C)=O)cc1.Cl	2.4	0	1	0						
COc1ccc([C@H]2Cc3c(cccc3C(F)(F)F)N(CCN(C)C)C(=O)[C@H]2OC(C)=O)cc1.Cl (stereo in doubt; 4p)			7	8		1.2			3.9	
COc1ccc([C@@H]2Cc3cc(Cl)ccc3N(CCN(C)C)C(=O)[C@@H]2OC(C)=O)cc1	1.5	13		14						18
COc1ccc(C2Sc3cc(OC)ccc3N(CCN(C)C)C(=O)C2OC(C)=O)cc1 (stereo not given)					0.12	0.042				
COc1ccc([C@@H]2Cc3cc(OC)ccc3N(CCN(C)C)C(=O)[C@@H]2OC(C)=O)cc1.Cl		15	10	8						
COc1ccc([C@@H]2Sc3ccccc3N(CCN(C)C)C(=O)[C@@H]2OC(C)=O)cc1 (relative stereo) [DILTIAZEM]	0.21	23	17	12		0.2				
COc1ccc([C@H]2Cc3cc(Cl)ccc3N(CCN(C)C)C(=O)[C@@H]2OC(C)=O)cc1		12	12	12		0.69				
COc1ccc([C@@H]2Sc3cc(Cl)ccc3N(CCN(C)C)C(=O)[C@@H]2OC(C)=O)cc1 (relative stereo) [CLENTIAZEM]		41	24	26		0.095				
COc1ccc([C@@H]2Cc3c(cccc3C(F)(F)F)N(CCN(C)C)C(=O)[C@@H]2O)cc1	0.3	21	28	26						
